{
  "source": "paper PMC7172891",
  "about": "(Peptides, 2008)",
  "key": {"HSV-1": {"test_system": "HSV-1", "assay": "HSV-1 virus entry assay: plaque inhibition on Vero cells", "type": "cell-based", "conditions": "for inhibition of HSV-1 infectivity, cell pre-exposure: peptide 250 μM, Vero cells treated with peptide before viral challenge; for activity in dose-dependent inhibition assay of HSV entry: co-treatment, up to 500 μM, Vero cells"}, "[1]": {"conditions": "PC/Chol (1:1) LUV, probe dilution assay; cited from earlier work"}, "[2]": {"assay": "Solubility / precipitation observations", "type": "physicochemical"}, "[3]": {"assay": "Circular dichroism: helix content and oligomeric state", "type": "physicochemical", "conditions": "for ratio θ222/θ208 (monomer about 0.8, oligomer above 1.0) / percentage of helix (CD, ellipticity at 222 nm): peptide 20 μM", "in_short": "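CD spectra at room temperature in 1.0 or 0.1 cm quartz cells. Peptide 20 μM titrated in varying % TFE; 5–200 μM series in buffer, 20% TFE and […]. For lipid samples, peptide in TFE was mixed with lipid in chloroform, dried, lyophilised and rehydrated in water to 0.9 mM final lipid. Scans averaged (three, 260–195 nm), blank-corrected, converted to MRE.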"}, "[4]": {"assay": "Native gel electrophoresis: oligomeric state of peptides", "type": "physicochemical", "conditions": "without SDS and with 4 mM and 5 mM SDS", "in_short": "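Peptide solution (1 mM in phosphate buffer pH 7.3, before mixing) incubated alone or with 4 or 5 mM SDS for 5 min at 25 °C. Non-denaturing PAGE with 4% stacking and 12% separating gel, run 2.5 h at constant 30 mA. Bands visualised with Coomassie R-250.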"}, "[5]": {"test_system": "parainfluenza-2 virus (PIV-2)", "assay": "Inhibition of PIV-2 infectivity, co-exposure mode", "type": "cell-based", "conditions": "peptide 250 and 500 μM", "in_short": "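Co-exposure: cells and virus inoculum incubated together with peptide for 45 min at 37 °C. Non-penetrated virus inactivated with low-pH citrate buffer. Cells then held 48 h at 37 °C in DMEM with CMC, and plaques counted. Run in triplicate. Percent inhibition calculated against no-peptide control, with standard deviations; scrambled peptides run in parallel.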"}, "HIV-1": {"test_system": "HIV-1", "conditions": "cited from earlier work"}},
  "data": [
    {"substance": "AAHLIDALYAEFLGGRVLTTPVVHRALFYASAVLRQPFLAGVPSA [gH493–537]", "values": [
      {"measurement": "inhibition of HSV-1 infectivity, post-exposure treatment", "setting": "HSV-1; peptide 250 μM added after 45 min infection of Vero cells", "value": "not active"},
      {"measurement": "inhibition of HSV-1 infectivity, cell pre-exposure", "setting": "HSV-1", "value": "not active"},
      {"measurement": "ability to induce fusion of vesicles (lipid mixing), previously reported", "setting": "[1]", "value": "able to induce fusion"}
    ]},
    {"substance": "GLASTLTRWAHYNALIRAF [gH626–644]", "values": [
      {"measurement": "precipitation in inhibition experiments", "setting": "[2]; 500 μM", "value": "probably indicating a precipitation of the peptide at this concentration"},
      {"measurement": "precipitation / macroscopic aggregation", "setting": "[2]; in presence of membranes, concentrations assayed in CD studies (5–200 μM)", "value": "did not precipitate or otherwise form macroscopic aggregates"},
      {"measurement": "ratio θ222/θ208 (monomer about 0.8, oligomer above 1.0)", "setting": "[3]; 20% TFE, TFE titration", "value": "approximately 1.05"},
      {"measurement": "helicity (CD, ellipticity at 222 nm)", "setting": "[3]; 20% TFE, peptide 5 μM", "value": "about 19%"},
      {"measurement": "percentage of helix (CD, ellipticity at 222 nm)", "setting": "[3]; 20% TFE, room temperature", "value": 27, "unit": "%"},
      {"measurement": "ratio θ222/θ208 over peptide concentration", "setting": "[3]; 20% TFE, peptide 5–200 μM", "value": "around 1"},
      {"measurement": "concentration at which the peptide already oligomerises (CD)", "setting": "[3]; CD data", "value": 50, "unit": "µM"},
      {"measurement": "conformation in buffer solution (CD)", "setting": "[3]; buffer solution, spectra unaltered over 5–200 μM", "value": "random coil conformation"},
      {"measurement": "ratio θ222/θ208 (monomer about 0.8, oligomer above 1.0)", "setting": "[3]; higher percentages of TFE", "value": 0.76},
      {"measurement": "percentage of helix (CD, ellipticity at 222 nm)", "setting": "[3]; increasing (higher) concentrations of TFE", "value": "approximately 35%"},
      {"measurement": "oligomer order in NATIVE-PAGE", "setting": "[4]", "value": "forms higher order oligomers compared to gH493–512"},
      {"measurement": "inhibition of HSV-1 infectivity, cell pre-exposure", "setting": "HSV-1", "value": "partially inhibit viral entry"},
      {"measurement": "effect on parainfluenzavirus-2 (PIV-2) infectivity", "setting": "[5]", "value": "none of these peptides exerted any significant effect"},
      {"measurement": "ability to induce fusion of vesicles (lipid mixing), previously reported", "setting": "[1]", "value": "able to induce fusion"}
    ]},
    {"substance": "TWLATRGLLRSPGRYVYFSPSASTWPVGIWTTGELVLGCDAAL [gH220–262]", "values": [
      {"measurement": "activity in dose-dependent inhibition assay of HSV entry", "setting": "HSV-1", "value": "non-significant activity"},
      {"measurement": "ability to induce fusion of vesicles (lipid mixing), previously reported", "setting": "[1]", "value": "able to induce fusion"}
    ]},
    {"substance": "Enfuvirtide", "values": [
      {"measurement": "inhibition of HIV-1", "setting": "HIV-1", "value": "active at low nanomolar concentration"}
    ]},
    {"substance": "RLTGLLATSGFAFVNAAHANGAVCLSDLLGFLAHSRALAG [gH381–420]", "values": [
      {"measurement": "activity in dose-dependent inhibition assay of HSV entry", "setting": "HSV-1", "value": "non-significant activity"},
      {"measurement": "ability to induce fusion of vesicles (lipid mixing), previously reported", "setting": "[1]", "value": "able to induce fusion"}
    ]}
  ]
}
